Results reported in ChEMBL document CHEMBL4431364, “Discovery and synthetic optimization of a novel scaffold for hydrophobic tunnel-targeted autotaxin inhibition” (Bioorg Med Chem, 2016).
pIC50: −log10 of the molar value. Activity calls are given as the source filed them. No cut-off for these calls is given here.

Columns and labels:
[1] = biological target: Lysophosphatidic acid receptor 1 (Homo sapiens) (UniProt Q92633); test: Antagonist activity at LPA receptor 1 (unknown origin) assessed as inhibition of LPA induced calcium mobilization at 0.01 to 10 uM after 30 mins by fluorescence analysis; format: functional
[2] = biological target: Lysophosphatidic acid receptor 2 (Mus musculus) (UniProt Q9JL06); test: Potentiation of LPA induced activity at LPA receptor 2 in double knockout MEF assessed as calcium mobilization at 0.01 to 10 uM after 30 mins in presence of BSA by Fura-2AM based fluorescence analysis; format: functional, cell-based
[3] = biological target: T1, Autotaxin (Homo sapiens, UniProt Q13822); test: Inhibition of C-terminal FLAG tagged human recombinant ATX expressed in insect sf9 cells using pNP-TMP as substrate measured every 2 mins for 60 mins by absorbance
Procedure, shortened: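 Dose response 0.03 to 30 μM compound against 10 nM human FLAG-fusion ATX with 1 mM pNP-TMP in pH 8.0 Tris/BSA buffer. A405 every 2 min for 60 min at 37 °C, normalized to no-enzyme and uninhibited controls. IC50 by non-linear regression. Triplicate.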

[4] = biological target: Lysophosphatidic acid receptor 5 (Homo sapiens) (UniProt Q9H1C0); test: Agonist activity at LPA receptor 5 (unknown origin) assessed as calcium mobilization after 30 mins by fluorescence analysis; format: functional
[5] = biological target: T2, Lysophosphatidic acid receptor 3 (Homo sapiens) (UniProt Q9UBY5); test: Antagonist activity at LPA receptor 3 (unknown origin) assessed as inhibition of LPA induced calcium mobilization at 0.01 to 10 uM after 30 mins by fluorescence analysis; format: functional
T2 sequence (whole entry): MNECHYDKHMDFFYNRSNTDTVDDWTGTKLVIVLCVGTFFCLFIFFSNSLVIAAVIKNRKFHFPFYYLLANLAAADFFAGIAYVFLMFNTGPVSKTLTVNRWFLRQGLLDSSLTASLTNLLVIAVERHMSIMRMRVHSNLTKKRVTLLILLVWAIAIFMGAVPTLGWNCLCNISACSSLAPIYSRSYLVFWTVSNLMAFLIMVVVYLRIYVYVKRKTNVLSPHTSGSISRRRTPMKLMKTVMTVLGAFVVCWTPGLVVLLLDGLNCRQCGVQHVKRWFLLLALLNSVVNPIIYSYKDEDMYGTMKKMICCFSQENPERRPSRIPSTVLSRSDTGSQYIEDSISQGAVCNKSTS

[6] = biological target: T1, Autotaxin; test: Inhibition of C-terminal FLAG tagged human recombinant ATX expressed in insect sf9 cells using FS-3 as substrate measured every 2 mins for 60 mins by FRET assay
Procedure, shortened: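 Dose response over 0.03 to 30 μM compound, 10 nM human FLAG-fusion ATX, 1 μM FS-3 in pH 8.0 Tris/BSA assay buffer. Fluorescence at 485/520 nm every 2 min for 60 min at 37 °C, normalized to no-ATX and no-compound controls. IC50 by non-linear regression. Triplicate.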

[7] = biological target: T1, Autotaxin; test: Inhibition of C-terminal FLAG tagged human recombinant ATX expressed in insect sf9 cells at 10 uM using pNP-TMP as substrate measured every 2 mins for 60 mins by absorbance
[8] = biological target: Lysophosphatidic acid receptor 2 (Mus musculus) (UniProt Q9JL06); test: Agonist activity at LPA receptor 2 in double knockout MEF assessed as calcium mobilization after 30 mins by fluorescence analysis; format: functional, cell-based
[9] = biological target: Lysophosphatidic acid receptor 4 (Homo sapiens) (UniProt Q99677); test: Antagonist activity at LPA receptor 4 (unknown origin) assessed as inhibition of LPA induced calcium mobilization at 0.01 to 10 uM after 30 mins by fluorescence analysis; format: functional
[10] = biological target: T3, Ectonucleotide pyrophosphatase/phosphodiesterase family member 7 (Homo sapiens) (UniProt Q6UWV6); test: Inhibition of C-terminal FLAG tagged human recombinant NPP7 expressed in insect sf9 cells assessed as remaining enzyme activity response at 10 uM using pNPPC as substrate measured every 2 mins for 1 hr by […]
T3 sequence (whole entry): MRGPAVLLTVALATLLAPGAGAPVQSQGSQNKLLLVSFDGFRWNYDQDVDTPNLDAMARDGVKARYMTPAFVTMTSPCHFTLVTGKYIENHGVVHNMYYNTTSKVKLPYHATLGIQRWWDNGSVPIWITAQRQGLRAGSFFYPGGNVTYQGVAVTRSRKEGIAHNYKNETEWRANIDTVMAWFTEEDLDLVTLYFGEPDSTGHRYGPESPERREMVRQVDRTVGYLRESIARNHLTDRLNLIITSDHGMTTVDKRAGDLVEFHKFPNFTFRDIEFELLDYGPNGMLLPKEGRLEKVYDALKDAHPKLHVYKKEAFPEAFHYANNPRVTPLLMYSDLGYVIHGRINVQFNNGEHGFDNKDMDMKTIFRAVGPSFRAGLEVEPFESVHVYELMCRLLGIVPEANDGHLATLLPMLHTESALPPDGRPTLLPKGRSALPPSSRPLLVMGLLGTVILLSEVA
Procedure, shortened: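 Human FLAG-fusion NPP7 (10 nM final) with 10 μM compound and 10 μM pNPPC in 50 mM Tris-HCl, 150 mM NaCl, 10 mM taurocholate, pH 8. Absorbance at 405 nm, 37 °C, every 2 min for an hour. Background subtracted. Mean percent of enzyme-only response (no-enzyme = 0%). Triplicate.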

[11] = biological target: T1, Autotaxin; test: Inhibition of C-terminal FLAG tagged human recombinant ATX expressed in insect sf9 cells at 10 uM using FS-3 as substrate measured every 2 mins for 60 mins by FRET assay
Procedure, shortened: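 10 μM compound with 10 nM human FLAG-fusion ATX in pH 8.0 Tris buffer (30 μM BSA, 1 mM CaCl2, 1 mM MgCl2, 5 mM KCl, 140 mM NaCl) and 1 μM FS-3. Fluorescence at ex 485/em 520 nm read every 2 min for 60 min at 37 °C. Normalized to no-ATX (0%) and ATX without compound (100%). Triplicate.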

[12] = biological target: T1, Autotaxin; test: Potency index, ratio of IC50 for GRI392104 to IC50 for test compound for inhibition of C-terminal FLAG tagged human recombinant ATX expressed in insect sf9 cells using FS-3 as substrate measured every 2 mins for 60 mins by FRET assay
[13] = biological target: Lysophosphatidic acid receptor 5 (Homo sapiens) (UniProt Q9H1C0); test: Antagonist activity at LPA receptor 5 (unknown origin) assessed as inhibition of LPA induced calcium mobilization at 0.01 to 10 uM after 30 mins by fluorescence analysis; format: functional
[14] = biological target: Lysophosphatidic acid receptor 4 (Homo sapiens) (UniProt Q99677); test: Agonist activity at LPA receptor 4 (unknown origin) assessed as calcium mobilization after 30 mins by fluorescence analysis; format: functional
[15] = biological target: T2, Lysophosphatidic acid receptor 3 (Homo sapiens); test: Agonist activity at LPA receptor 3 (unknown origin) assessed as calcium mobilization after 30 mins by fluorescence analysis; format: functional
[16] = biological target: Lysophosphatidic acid receptor 1 (Homo sapiens) (UniProt Q92633); test: Agonist activity at LPA receptor 1 (unknown origin) assessed as calcium mobilization after 30 mins by fluorescence analysis; format: functional
[17] = biological target: Lysophosphatidic acid receptor 2 (Mus musculus) (UniProt Q9JL06); test: Antagonist activity at LPA receptor 2 in double knockout MEF assessed as inhibition of LPA induced calcium mobilization at 0.01 to 10 uM after 30 mins by fluorescence analysis; format: functional, cell-based
[18] = biological target: T4, Glycerophosphocholine cholinephosphodiesterase ENPP6 (Homo sapiens) (UniProt Q6UWR7); test: Inhibition of C-terminal FLAG tagged human recombinant NPP6 expressed in insect sf9 cells assessed as remaining enzyme activity response at 10 uM using pNPPC as substrate measured every 2 mins for 1 hr by […]
T4 sequence (whole entry): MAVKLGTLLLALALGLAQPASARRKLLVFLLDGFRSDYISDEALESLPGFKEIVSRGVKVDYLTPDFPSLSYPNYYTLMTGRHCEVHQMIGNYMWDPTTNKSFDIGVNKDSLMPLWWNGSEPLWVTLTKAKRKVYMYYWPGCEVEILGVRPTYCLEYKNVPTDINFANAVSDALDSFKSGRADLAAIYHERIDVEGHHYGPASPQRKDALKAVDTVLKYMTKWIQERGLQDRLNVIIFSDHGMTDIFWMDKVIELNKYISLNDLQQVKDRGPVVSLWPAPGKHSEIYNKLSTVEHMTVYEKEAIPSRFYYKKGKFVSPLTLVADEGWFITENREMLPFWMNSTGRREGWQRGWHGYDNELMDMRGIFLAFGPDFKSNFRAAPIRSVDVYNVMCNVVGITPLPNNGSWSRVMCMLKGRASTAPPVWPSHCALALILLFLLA
Procedure, shortened: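 Final 10 nM human FLAG-fusion NPP6, 10 μM compound, 10 μM pNPPC in 500 mM NaCl, 100 mM Tris-HCl, 0.05% Triton X-100, pH 9. A405 at 37 °C every 2 min for 1 h. Background absorbance subtracted. Mean percent response relative to enzyme-only control (no-enzyme = 0%). Triplicate.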

Chain of Lysophosphatidic acid receptor 2 (Mus musculus) (Q9JL06 whole entry): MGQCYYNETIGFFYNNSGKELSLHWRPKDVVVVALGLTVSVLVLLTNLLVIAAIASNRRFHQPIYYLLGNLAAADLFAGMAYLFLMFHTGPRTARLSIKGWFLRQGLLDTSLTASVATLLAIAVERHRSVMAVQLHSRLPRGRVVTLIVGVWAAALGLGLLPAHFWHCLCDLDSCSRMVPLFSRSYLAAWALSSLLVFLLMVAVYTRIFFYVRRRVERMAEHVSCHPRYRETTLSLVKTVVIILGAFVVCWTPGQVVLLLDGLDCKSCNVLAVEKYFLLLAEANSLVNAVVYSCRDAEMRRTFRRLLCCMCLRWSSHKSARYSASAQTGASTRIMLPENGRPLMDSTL
Chain of Lysophosphatidic acid receptor 1 (Homo sapiens) (Q92633 whole entry): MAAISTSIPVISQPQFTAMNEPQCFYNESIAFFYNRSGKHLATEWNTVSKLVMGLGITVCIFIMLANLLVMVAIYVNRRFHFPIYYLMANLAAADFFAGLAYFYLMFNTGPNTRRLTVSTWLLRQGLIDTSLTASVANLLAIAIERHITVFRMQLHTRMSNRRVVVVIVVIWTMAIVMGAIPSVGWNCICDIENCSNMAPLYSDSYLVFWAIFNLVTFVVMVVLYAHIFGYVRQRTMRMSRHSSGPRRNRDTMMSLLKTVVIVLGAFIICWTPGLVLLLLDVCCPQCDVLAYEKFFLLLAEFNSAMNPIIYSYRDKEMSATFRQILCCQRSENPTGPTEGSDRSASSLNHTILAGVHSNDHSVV
Chain of Lysophosphatidic acid receptor 5 (Homo sapiens) (Q9H1C0 whole entry): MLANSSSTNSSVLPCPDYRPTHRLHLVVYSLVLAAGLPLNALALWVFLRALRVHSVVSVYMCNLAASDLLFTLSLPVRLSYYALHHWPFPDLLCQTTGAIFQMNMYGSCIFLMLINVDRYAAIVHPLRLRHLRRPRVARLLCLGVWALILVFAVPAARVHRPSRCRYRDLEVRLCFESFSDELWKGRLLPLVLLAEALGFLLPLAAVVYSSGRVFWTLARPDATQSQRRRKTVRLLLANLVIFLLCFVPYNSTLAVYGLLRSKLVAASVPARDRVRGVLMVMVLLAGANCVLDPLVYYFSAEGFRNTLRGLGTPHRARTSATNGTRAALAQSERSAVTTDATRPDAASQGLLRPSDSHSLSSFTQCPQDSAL
Chain of Lysophosphatidic acid receptor 4 (Homo sapiens) (Q99677 whole entry): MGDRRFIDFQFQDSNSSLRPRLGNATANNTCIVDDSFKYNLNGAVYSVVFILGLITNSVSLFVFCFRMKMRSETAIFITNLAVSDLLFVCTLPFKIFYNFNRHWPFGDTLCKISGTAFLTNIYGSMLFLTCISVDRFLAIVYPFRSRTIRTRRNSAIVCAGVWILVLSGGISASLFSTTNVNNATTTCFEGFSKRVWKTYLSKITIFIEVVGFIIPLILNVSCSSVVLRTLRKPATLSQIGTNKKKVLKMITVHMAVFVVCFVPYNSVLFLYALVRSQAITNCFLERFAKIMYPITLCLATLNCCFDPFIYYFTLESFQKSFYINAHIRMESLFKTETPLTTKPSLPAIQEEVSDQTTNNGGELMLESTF

inhibition [1]: inactive
Activity [2]: Active
pIC50 [3]: 5.05
Activity [4]: inactive
inhibition [5]: inactive
pIC50 [6]: 6.17
inhibition [7]: 52.1%
Activity [8]: inactive
inhibition [9]: inactive
Activity [10]: 102%
inhibition [11]: 84.3%
Ratio IC50 [12]: 6
inhibition [13]: inactive
Activity [14]: inactive
Activity [15]: inactive
Activity [16]: inactive
inhibition [17]: inactive
Activity [18]: 89.8%
SMILES: O=C(COc1cc(Cl)cc(Cl)c1)N1CCN(c2cccc([N+](=O)[O-])c2)CC1
